Laboratory results: the EternaBench riboswitch data

System: MS2 coat protein
Assay: apparent Kd, MS2 coat protein; higher = weaker binding; RNA-MaP array; FMN 200 µM where present
Outline: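 Stalled E. coli RNA polymerase transcribed the designs on Illumina sequencing-chip clusters. SNAP-549-labelled MS2 coat protein was titrated from 0.7 or 1.5 nM, doubling to 3 µM, without and then with constant ligand, in 100 mM Tris-HCl pH 7.5, 80 mM KCl, 4 mM MgCl2, BSA, DTT, yeast tRNA and Tween-20. Per-cluster binding curves were fitted to green signal normalised to red-channel RNA signal and control-cluster median Fmax. The apparent Kd is the median of the filtered fits.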

[1] = designed as: OFF switch for flavin mononucleotide, no ligand
[2] = ligand present: flavin mononucleotide, designed as: OFF switch for flavin mononucleotide
[3] = designed as: ON switch for flavin mononucleotide, no ligand
[4] = ligand present: flavin mononucleotide, designed as: ON switch for flavin mononucleotide

Row | Sequence | apparent Kd [1] | apparent Kd [2] | apparent Kd [3] | apparent Kd [4]
1 | UUAAAUCAUGUAGGAUAUGCAUGGCGAAGCUACGCAGAAGGACAUGAGGAUCACCCAUGUGCUAGCUACCGGAUACGGUGGCAA | 60.7 nM | 264 nM |  | 
2 | GGUACUCAAAGAGUACCAAUACGAACAUGAGGAUCACCCAUGUAGGAUAUGCUACUCAAAGAGUAGCAGAAGGACAUGUGCCUU | 31.4 nM | 252 nM |  | 
3 | CAGCGCUGUCGAGAGGAUAUGCGGUGAUGGACAUGAGGAUCACCCAUGUUAGCGAUAGCAUUACGGUAGAAGGCUCUGCAGCUGC |  |  | 128 nM | 21 nM
4 | UGUUGUAUUACAGGAUAUCUAGUAUUUUCAUUUAGAGAAGGGUAUUCACAUGAGGAUCACCCAUGUAUAUACGAGGAAGUUGUG |  |  | 43.7 nM | 45.4 nM
5 | UCGGCGCGAGGAUAUGCGGUUUGUGCUUCGGGCCCUCGCGUACAUGAGGAUCACCCAUGUAGAAGGCGCGCCGC | 201 nM | 123 nM |  | 
6 | GUAGCUAUCGGAGGAUAUUCAUACCGGAAAAGGACAUGAGGAUCACCCAUGUGGUGAAAGCCUUGGGAGAAGGCCGAUAGCUAC |  |  | 484 nM | 191 nM
7 | CGGUACAUCGGAGGAUAUCAUGUAAAUACAUGAGGAUCACCCAUGUCGAUGGAGACAUCGGAGAUUGAGAAGGCCGAUGUACCG |  |  | 186 nM | 9.27 nM
8 | GAAGCUCUGCAGCGAUUAGCUACAUGAGGAUCACCCAUGUGGGAGGAUAUACGUCGCUCCGCGGAGUAGAAGGCUUACAUGCGG | 9.86 nM | 21.7 nM |  | 
9 | GUAGCUAUCGGAGGAUAUUCAUACCGCAAACGGACAUGAGGAUCACCCAUGUGGCGAAAGCAUUGGGAGAAGGCCGAUAGCUAC |  |  | 22.5 nM | 5.68 nM
10 | CACUCGUGUCUAGGAUAUGAGUGACAAGCGCGAGAUUUUCUCGCCGCUAGCUCAGAAGGAGACAUGAGGAUCACCCAUGUAAGG | 59.7 nM | 12.5 nM |  | 
11 | CUUAGACAUGAGGAUCACCCAUGUGAGGAUAUGAUGCGAAUAAAGAAAGAAGAAAGCAUCAGAAGGCACAUAUG | 115 nM | 349 nM |  | 
12 | AUCCGGCGUGUAGGAUAUGGAAAAGAUAAGGAUCCAGAAGGACAUGAGGAUCACCCAUGUACAUGUAAACAGUCAUCACCGGAA | 35.3 nM | 50.9 nM |  | 
13 | AAAACAUGAGGAUCACCCAUGUAAAGAUCGGUUGAUGAAAGUGAGGAUAUACAAAAUUUUAUGGAGUAGAAGGCACUGGGUACA |  |  | 44.6 nM | 40.9 nM
14 | ACUAGAUGAGGAUAUGCAUGUUUUCGUGUUCUUCUAGAUUAACAUGAGGAUCACCCAUGUAGAAGGCGUCAAUU | 41.5 nM | 132 nM |  | 
15 | AAUGUUUGAUUCCACCUAUACAUGAGGAUCACCCAUGUUAUCGAGGAUAUGCAUUAGAGUGUUUAGCAGAAGGCGAUGUAAUUG | 8.34 nM | 23 nM |  | 
16 | UUGGACAGCUAGAGCUGCUAAGUACAUGAGGAUCACCCAUGUCAGGAUAUCCUUCCGCAAUGCGAGGAGAAGGGACAGGGUCCC | 75.4 nM | 179 nM |  | 
17 | CUGUGUGACCGAGGAUAUAGACAUGAGGAUCACCCAUGUACGCCCAUCCAUGAAAGGUCCGUCGUCUAGAAGGCGGAGGCAAUG | 11.2 nM | 23.4 nM |  | 
18 | AAUAUUUAUUGAGGAUAUUCAUACACUGUAUACGGAGAAGGCAAACAAUCAUGAGGACAUGAGGAUCACCCAUGUUGUGACCAU |  |  | 19.8 nM | 14.3 nM
19 | AGUGUGUGGCAGGAUAUUCUGGUCGUGAGUCGGGAAGAAGGGUCUACAUGAGGAUCACCCAUGUGAGCGGUUGA | 99.4 nM | 258 nM |  | 
20 | GUCAGCACGUGAGGAUAUACAACACUGCUUCGGCAGUGUAUUAAGAUCACAUGAGGAUCACCCAUGUAGAAGGCACGAGCUGAU | 13.6 nM | 268 nM |  | 
21 | UGAAAUCAUGUAGGAUAUGCAUGGCGAAGCUACGCAGAAGGACAUGAGGAUCACCCAUGUUAUGGCUACCCAGUUCGGUGGCAA | 51.8 nM | 117 nM |  | 
22 | GCCAUCACAUGAGGAUAUGCUCGGGUUUCCCGAGCAGAAGGCAUGUCAUAAGACAUGAGGAUCACCCAUGUAGUUAAGAUGGCA |  |  | 399 nM | 14.5 nM
23 | GGAUGAUUAACAGGAUAUCAUUUGUAAAUUGGUUGAGAAGGGUUAAUGAUUUAAACGACCUGUUACAUGAGGAUCACCCAUGUU |  |  | 64.3 nM | 38.2 nM
24 | CAGCGAAAGCUGAAUCUGUAGAGAGAGGAUAUACGUCAUAAGAUGCAUACAUGAGGAUCACCCAUGUAGAAGGCUCUCUACAGU | 5.68 nM | 6.7 nM |  | 
25 | UGUCGGAGCAGAGGAUAUUACAUGAGGAUCACCCAUGUAUGAACCAAUAGCUGGAAACAGCAAUGUAAGAAGGCUGCUCCCACA | 12 nM | 138 nM |  | 
26 | UUUGUUUUGCAAGGAUAUGUUUAAUUUUAGUUUCCUUACACAUGAGGAUCACCCAUGUUAUACUUACAGAAGGUGCGUAAUUUU | 126 nM | 94 nM |  | 
27 | GGGUAGAUCGGAGGAUAUCAUGUAAAUACAUGAGGAUCACCCAUGUCGAUGGAGACAUCGGAGAUUGAGAAGGCCGAUGUACCG |  |  | 166 nM | 8.4 nM
28 | AACAUGCUUGGGUAACCUGGCACAUGAGGAUCACCCAUGUGACAGGAUAUCGACGUAGAUGGCGACGAGAAGGGUCCGAUGGGU | 7.13 nM | 10.8 nM |  | 

Row | Sequence | apparent Kd [1] | apparent Kd [2] | apparent Kd [3] | apparent Kd [4]
29 | UCCAAAUCGUAGAAGGGUGACAUGAGGAUCACCCAUGUGCAGCAACCGUGAACGGCCAUGCUGCCACAGGAUAUACGAUGGAGU |  |  | 14.1 nM | 29.8 nM
30 | GUUGUCUAUGUAGGAUAUGCGAGGCGAGCCUAAGCAGAAGGACAUGAGGAUCACCCAUGUAUUGCGGUCUGCGUUCAGAUCGCU | 38.1 nM | 141 nM |  | 
31 | GAAUAGCGAGGAUAUGCAAUGAAGAUAGUACGAUAUGGCUGACAUGAGGAUCACCCAUGUAGAAGGCGCUGAUC | 44.8 nM | 40 nM |  | 
32 | GAGUGACAUGAGGAUCACCCAUGUGAGGAUAUCGGACGGACCUAGUUAACAUCCGCCGCGAGAAGGCACAUCGG | 156 nM | 27 nM |  | 
33 | GUAGCUACUAUUAUACAUGAGGAUCACCCAUGUUACAUGGGUAAGGAUAUUGAAGUUAUGAUUAUCAAGAAGGUACUAUGCUAC |  |  | 511 nM | 118 nM
34 | GUCAGCUCGUGAGGAUAUACAUAAUAUCAAGAUCACAUGAGGAUCACCCAUGUAGAAGGCACGAGCUGAUAAGCACGAAAGUGC | 12.1 nM | 102 nM |  | 
35 | GUCUGUUACGAGAAGGACAAUUGGAUGCAGGCUGUAGGAUAUCGAGGCAGACAUGAGGAUCACCCAUGUAGGCUUACGAUGGGU | 11.7 nM | 19.1 nM |  | 
36 | CCGCUCGAAGGAUAUACAAUCCUCAGACUCUUCGACCAAAGACAUGAGGAUCACCCAUGUAGAAGGUCGGCGGA | 13.3 nM | 25.9 nM |  | 
37 | GAGUAGGGAGGAUAUACGUGCUCAAUCCCGGAAAGCGGGAAACAUGAGGAUCACCCAUGUAGAAGGCCCAUAAA | 82.1 nM | 46.4 nM |  | 
38 | CUAUUUAGUGCCUCAUGUACAUGAGGAUCACCCAUGUUAACUUAGGAUAUAUUUAUAUUGAUAGAGUAGAAGGAAGUACUAUUU | 22 nM | 18.8 nM |  | 
39 | UUUUAGUGAGGAUAUGUGGCUUCGAUCGUGAGAUCGAGGCUACAGAAGGCACAUGAGGAUCACCCAUGUUCCUC | 38.3 nM | 597 nM |  | 
40 | AAAAAACAUGAGGAUCACCCAUGUGAGGAUAUCGGAAAAGGAAAAAAAAAAAAGAAGACGAGAAGGCACAAAGA | 48.4 nM | 60.4 nM |  | 
41 | AUCAGCUCGUCAGGAUAUACGCCACUGCGUCAGCAGUGUGGUAAGAUCACAUGAGGAUCACCCAUGUAGAAGGGACGAGCUGAU | 10.9 nM | 147 nM |  | 
42 | AGUAAGAUGCAGAAGGUGUCAGCGAGAGCUGCGACAUGAGGAUCACCCAUGUACCGGUGACGGUACAAGGAUAUGCAUCUUACA |  |  | 882 nM | 360 nM
43 | GGGAAGUAAGGAUAUGCUGCUCGUCACUUGCGUGAUGAGUAGCAGAAGGUACAUGAGGAUCACCCAUGUAAAAA | 30.2 nM | 28.6 nM |  | 
44 | AAAAAAAAGGGUGAGGAUAUAGAAAAAAAAACAUGAGGAUCACCCAUGUGAAAAAAAAAAAAAAGCUAGAAGGCACAAAAAAAAAA |  |  | 243 nM | 162 nM
45 | UUUGUUUAGGUAGGAUAUACUUUUAAUUUCUCUUUCCUUACAUGAGGAUCACCCAUGUUUACAUUGUAGAAGGACCACUUUGUU | 21.8 nM | 19.8 nM |  | 
46 | UCCGCUCGAGGAUAUACAUGAGGAUCACCCAUGUUUCCCUGUUGUUUGGCCUUAGGAUGUAGAAGGCGACGUUA | 17.7 nM | 17.8 nM |  | 
47 | AUGCCGUGCAGAGCGCGACGGCGAACAUGAGGAUCACCCAUGUAGGAUAUACUACACAAAGUGUAGUAGAAGGACGUGCAACAC | 25.5 nM | 34.7 nM |  | 
48 | AGUAAGAUGCAGAAGGUGUCAGCGAGAGCUGCGACAUGAGGAUCACCCAUGUACUAGUGAGAGUACAAGGAUAUGCAUCUUACA |  |  | 313 nM | 45.7 nM
49 | UGAAUCAAUACAGGAUAUGGUGACGCACAUGAGGAUCACCCAUGUCCGCAGCGUGCUCAGCACGCCCAGAAGGGUAUUGAUCCG |  |  |  | 84.8 nM
50 | GUGAAGAAUUAAGGAUAUUGAAUACAUAUGUUUAACAUGAGGAUCACCCAUGUGGGUUGCGGUAUCGAGAAGGUAAAUUACUGG |  |  | 111 nM | 126 nM
51 | GCAGGUUAAGUCAGGAUAUACCUAUGGAUACAUAGGUAGAAGGGACAUGAGGAUCACCCAUGUGACUCACCUGC | 27.9 nM | 57.6 nM |  | 
52 | AUUUCGACCACAGGAUAUGUUUGACCGAUACUUACAGAAGGGUGGUCCACGCGCACAAGCACAUGAGGAUCACCCAUGUAACGA |  |  | 20.1 nM | 60.7 nM
53 | AGAAAGUGAGGAUAUACAUGAGGAUCACCCAUGUAGAACGAGAGUUAUAAAAAUGGAAGUAGAAGGCACAAAAG | 34.3 nM | 37.1 nM |  | 
54 | GGAGCAUAUGUCAGGAUAUCGUGGUCGAUAGAUCACGAGAAGGGACAUGAGGAUCACCCAUGUCUGUCCGCUCC | 14.2 nM | 16.4 nM |  | 
55 | UUUAUAAAUUAGAAGGCGAGAUGAAUUACAAUAGACAUGAGGAUCACCCAUGUGUACCCAUGUUUUGAGGAUAUAGUCAUAUAU |  |  | 743 nM | 585 nM
